{"data": "Published values from different studies", "target": "Ephrin type-A receptor 4 (EPHA4, Homo sapiens, UniProt P54764)", "note": "Lines come from different studies, so protocols differ."}
{"SMILES": "N#CC1(c2ccccn2)CCN(Cc2cc(C(=O)N3CCCC3)c(=O)n3ccccc23)CC1", "test": "cell-free assay, competition with immobilised ligand", "setting": "1 µM", "quantity": "remaining binding", "value": "89%"}
{"SMILES": "CC(C)(C)c1nc(-c2cccc(NS(=O)(=O)c3c(F)cccc3F)c2F)c(-c2ccnc(N)n2)s1", "test": "enzyme activity, inhibitor, radiometric", "setting": "1 µM", "quantity": "remaining activity", "value": "97%"}
{"SMILES": "Cc1cnc(NC2CCOCC2)nc1-n1cnc(C(=O)NC(CN)c2cc(F)cc(Cl)c2)c1 (centres unmarked)", "test": "enzyme activity, inhibitor, radiometric", "setting": "1 µM", "quantity": "remaining activity", "value": "104%"}
{"SMILES": "COc1cc(/C=C/C(=O)CC(=O)/C=C/c2ccc(O)c(OC)c2)ccc1O", "test": "enzyme activity, inhibitor", "setting": "1 µM", "quantity": "activity vs control", "value": "118%"}
{"SMILES": "CCC(=O)N[C@@H]1CC[C@H](C(=O)N(C)c2ccc(-c3nc4ccccc4o3)cc2)C1", "test": "cell-free assay, competition with immobilised ligand", "setting": "1 µM", "quantity": "remaining binding", "value": "100%"}
{"SMILES": "CCN(CC)c1ccc(C2=NNC(=O)CC2C)cc1[N+](=O)[O-] (centres unmarked)", "test": "enzyme activity, inhibitor", "setting": "10 µM", "quantity": "remaining activity", "value": "85%"}
{"SMILES": "CCS(=O)(=O)c1cc2cc(C[C@](O)(CC(C)(C)c3ccc(F)cc3C(N)=O)C(F)(F)F)[nH]c2cn1", "test": "cell-free assay, competition with immobilised ligand", "setting": "1 µM", "quantity": "remaining binding", "value": "100%"}
{"SMILES": "Cc1ccc(Nc2nccc(N(C)c3ccc4c(C)n(C)nc4c3)n2)cc1S(N)(=O)=O", "test": "enzyme activity, inhibitor", "setting": "10 µM", "quantity": "inhibition", "value": "28%"}
{"SMILES": "C[C@@H](c1cccc(C#N)c1)n1cc(Cl)cc(C(N)=O)c1=N", "test": "cell-free assay, competition with immobilised ligand", "setting": "1 µM", "quantity": "remaining binding", "value": "90%"}
{"SMILES": "CNC(=O)c1cc(Oc2ccc(NC(=O)Nc3ccc(Cl)c(C(F)(F)F)c3)cc2)ccn1", "test": "enzyme activity, inhibitor", "setting": "10 µM", "quantity": "inhibition", "value": "56%"}
{"SMILES": "CCCOc1ccc(OC)c(F)c1C(=O)c1ccc(C(=O)N[C@@H]2CNC[C@H]2NC(=O)c2ccc3[nH]ncc3c2)cc1", "test": "enzyme activity, inhibitor", "setting": "10 µM", "quantity": "remaining activity", "value": "82%"}
{"SMILES": "CCCS(=O)(=O)Nc1ccc(F)c(C(=O)c2c[nH]c3ncc(-c4ccc(Cl)cc4)cc23)c1F", "test": "enzyme activity, inhibitor", "setting": "1 µM", "quantity": "inhibition", "value": "< 10%"}
{"SMILES": "COc1ccc2cc(OCC3(C(=O)O)CN(C(=O)c4ccc(F)cc4)C3)ccc2c1", "test": "cell-free assay, competition with immobilised ligand", "setting": "1 µM", "quantity": "remaining binding", "value": "100%"}
{"SMILES": "CN1CC(Oc2cnc(C#N)cc2-c2ccn3nc(NC(=O)C4CC4)cc3c2)C1", "test": "enzyme activity, inhibitor", "setting": "1 µM", "quantity": "inhibition", "value": "11%"}
{"SMILES": "O=C(NCc1ncc(C(F)(F)F)cc1Cl)c1ccc2c(c1)C1(CCS(=O)(=O)CC1)[C@@H](C1CC1)N2S(=O)(=O)c1ccc(F)cc1", "test": "cell-free assay, competition with immobilised ligand", "setting": "1 µM", "quantity": "remaining binding", "value": "97%"}
{"SMILES": "Cc1ccc(NC(=O)c2ccc(C)c(C(F)(F)F)c2)cc1C#Cc1nn(C2CCC(O)CC2)c2ncnc(N)c12 (centres unmarked)", "test": "cell-free assay", "setting": "10 µM", "quantity": "remaining signal", "value": "-2%"}
{"SMILES": "O=C(NCCCC1CCCCC1)c1ccc(CNC(=O)c2cnn(-c3ccccc3)c2C(F)(F)F)cc1", "test": "cell-free assay, competition with immobilised ligand", "setting": "0.1 µM", "quantity": "remaining binding", "value": "70%"}
{"SMILES": "Cn1c(=O)n(-c2ccc(C(C)(C)C#N)cc2)c2c3cc(-c4cnc5ccccc5c4)ccc3ncc21", "test": "enzyme activity, inhibitor", "setting": "10 µM", "quantity": "remaining activity", "value": "105%"}
{"SMILES": "CC/C(=N\\NC(=O)NCc1cccc(O)c1)c1ccc(O)c(C)c1O", "test": "enzyme activity, inhibitor", "setting": "0.1 µM", "quantity": "inhibition", "value": "0.3%"}
{"SMILES": "Cc1cc(NC(=O)c2cccc3cc(-c4cccc5[nH]nc(N)c45)ccc23)ccc1F", "test": "enzyme activity, inhibitor", "setting": "0.1 µM", "quantity": "activity vs control", "value": "73%"}
{"SMILES": "COc1cc2ncnc(Nc3ccc(Oc4ccccc4)cc3C)c2cc1OC", "test": "enzyme activity, inhibitor", "setting": "1 µM", "quantity": "inhibition", "value": "10%"}
{"SMILES": "CCN(CC)CCNC(=O)c1c(C)[nH]c(/C=C2\\C(=O)Nc3ccc(F)cc32)c1C", "test": "enzyme activity, inhibitor", "setting": "10 µM", "quantity": "inhibition", "value": "46%"}
{"SMILES": "O=C1Nc2ccc(Cl)cc2C1=Cc1cc(Cl)c(O)c(Cl)c1", "test": "cell-free assay", "setting": "0.5 µM", "quantity": "remaining signal", "value": "93.1%"}
{"SMILES": "O=C(Nc1cnn(-c2csc(C(=O)NC3COC3)c2)c1)Nc1ccccc1Cl", "test": "enzyme activity, inhibitor", "setting": "5 µM", "quantity": "remaining activity", "value": "100%"}
{"SMILES": "Nc1ncnc2occ(-c3ccc(NC(=O)Nc4cc(C(F)(F)F)ccc4F)cc3)c12", "test": "cell-free assay", "setting": "20 µM", "quantity": "remaining signal", "value": "0%"}
{"SMILES": "COc1cc(Nc2cnc(C#N)c(O[C@H](C)CN(C)C)n2)ncc1-c1cnn(C)c1", "test": "enzyme activity, inhibitor, radiometric", "setting": "10 µM", "quantity": "remaining activity", "value": "41%"}
